# Test results reported in ChEMBL document CHEMBL3862036, “Biphenyl Pyridazinone Derivatives as Inhaled PDE4 Inhibitors: Structural Biology and Structure-Activity Relationships” (J Med Chem, 2016).
# Assays:
# [1] = Drug metabolism in human liver S9 fraction assessed as glucuronidation in presence of PAPS and UDPGA incubated for 20 mins; format: ADME, subcellular; conditions: read-out: Drug metabolism
# [2] = Inhibition of PDE4 in PBMC (unknown origin) assessed as reduction in LPS-induced TNFalpha production incubated for 24 hrs by ELISA; conditions: Homo sapiens
# [3] = Inhibition of PDE4 in human whole blood assessed as reduction in LPS-induced TNFalpha production incubated for 24 hrs by ELISA; format: tissue-based
# Procedure, shortened: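 Human whole blood was preincubated with LPS (final 1 μg/mL) for 10 min at 37 °C with rocking. 200 μL was added to wells holding increasing inhibitor concentrations in 100% DMSO. Plates were incubated 24 h at 37 °C under agitation, then placed on ice, diluted with PBS and centrifuged at 800g, 4 °C, for 15 min before TNF-α measurement.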
# [4] = Drug metabolism in human liver S9 fraction assessed as sulfonation in presence of PAPS and UDPGA incubated for 20 mins; format: ADME, subcellular; conditions: read-out: Drug metabolism
# Adenosine receptor A2b = molecular target: T1, Adenosine receptor A2b (Homo sapiens, UniProt P29275); experiment: Antagonist activity at adenosine A2b receptor (unknown origin)
# T1 sequence (P29275 whole entry): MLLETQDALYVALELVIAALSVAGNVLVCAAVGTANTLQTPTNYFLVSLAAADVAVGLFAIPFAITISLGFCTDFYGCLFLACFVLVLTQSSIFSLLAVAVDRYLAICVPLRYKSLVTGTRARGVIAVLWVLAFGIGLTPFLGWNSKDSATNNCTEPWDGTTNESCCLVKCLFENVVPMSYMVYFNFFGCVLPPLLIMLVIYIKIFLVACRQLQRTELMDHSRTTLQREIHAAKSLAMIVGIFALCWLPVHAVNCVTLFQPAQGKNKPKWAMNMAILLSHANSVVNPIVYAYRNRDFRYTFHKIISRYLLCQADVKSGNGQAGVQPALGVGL
# Rattus norvegicus [5] = experiment: Anti-inflammatory activity in Sprague-Dawley rat assessed as inhibition of LPS-induced neutrophilia at 1000 ug/kg, it administered as suspension with Penn-Century micro-sprayer aerosolizer dosed 18 hrs before LPS challenge and measured 22 hrs post dose; format: functional; conditions: inhaled or nasal
# Procedure, shortened: (§1)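 Suspensions in PBS/0.2% Tween 80 were homogenized, with lower doses made by 1:10 dilutions. 0.2 mL was given intratracheally by MicroSprayer to isoflurane-anesthetized fasted male Sprague-Dawley rats (230–280 g). At 1 or 18 h, rats received nebulized LPS (30 mL of a 1:100 PBS dilution of 100 mg/10 mL stock) over 40 min. Four hours later, BAL neutrophils were counted by flow cytometry.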
# Adenosine receptor A2a = Adenosine receptor A2a (Homo sapiens, UniProt P29274); experiment: Antagonist activity at adenosine A2a receptor (unknown origin)
# Adenosine receptor A1 = molecular target: T2, Adenosine receptor A1 (Homo sapiens, UniProt P30542); experiment: Antagonist activity at adenosine A1 receptor (unknown origin)
# T2 sequence (P30542 whole entry): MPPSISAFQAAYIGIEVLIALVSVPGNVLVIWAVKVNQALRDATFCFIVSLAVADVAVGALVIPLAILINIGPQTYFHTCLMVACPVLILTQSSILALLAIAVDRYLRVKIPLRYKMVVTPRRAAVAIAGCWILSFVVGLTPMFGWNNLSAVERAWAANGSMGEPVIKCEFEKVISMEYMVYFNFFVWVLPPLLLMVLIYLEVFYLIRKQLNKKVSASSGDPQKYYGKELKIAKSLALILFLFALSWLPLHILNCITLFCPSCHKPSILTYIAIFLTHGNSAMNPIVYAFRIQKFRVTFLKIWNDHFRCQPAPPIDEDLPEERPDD
# Rattus norvegicus [6] = experiment: Anti-inflammatory activity in Sprague-Dawley rat assessed as inhibition of LPS-induced neutrophilia at 1000 ug/kg, it administered as suspension with Penn-Century micro-sprayer aerosolizer dosed 1 hrs before LPS challenge and measured 5 hrs post dose; format: functional; conditions: inhaled or nasal; procedure, shortened: as §1
# Rattus norvegicus [7] = experiment: Anti-inflammatory activity in Sprague-Dawley rat assessed as inhibition of LPS-induced neutrophilia at 10 to 1000 ug/kg, it administered as suspension with Penn-Century micro-sprayer aerosolizer dosed 1 hrs before LPS challenge and measured 5 hrs post dose; format: functional; conditions: inhaled or nasal; procedure, shortened: as §1
# Rattus norvegicus [8] = experiment: Anti-inflammatory activity in Sprague-Dawley rat assessed as inhibition of LPS-induced neutrophilia at 300 ug/kg, it administered as suspension with Penn-Century micro-sprayer aerosolizer dosed 18 hrs before LPS challenge and measured 22 hrs post dose; format: functional; conditions: inhaled or nasal; procedure, shortened: as §1
# Rattus norvegicus [9] = experiment: Anti-inflammatory activity in Sprague-Dawley rat assessed as inhibition of LPS-induced neutrophilia at 100 ug/kg, it administered as dry powder with lactose carrier through Penn-Century insufflator dosed 18 hrs before LPS challenge and measured 22 hrs post dose; format: functional
# Procedure, shortened: (§2)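 Compounds were micronized, comixed with lactose, and 5 mg of the mixture was insufflated intratracheally into isoflurane-anesthetized fasted male Sprague-Dawley rats (230–280 g). LPS aerosol (30 mL of a 1:100 PBS dilution of 100 mg/10 mL stock) was nebulized for 40 min at 1 or 18 h post-dose. BAL was taken 4 h later and neutrophils counted by flow cytometry. Controls: lactose alone, lactose+LPS, fluticasone (10% in lactose).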
# Rattus norvegicus [10] = experiment: Anti-inflammatory activity in Sprague-Dawley rat assessed as inhibition of LPS-induced neutrophilia at 10 ug/kg, it administered as dry powder with lactose carrier through Penn-Century insufflator dosed 18 hrs before LPS challenge and measured 22 hrs post dose; format: functional; procedure, shortened: as §2
# Rattus norvegicus [11] = experiment: Anti-inflammatory activity in Sprague-Dawley rat assessed as inhibition of LPS-induced neutrophilia at 10 ug/kg, it administered as dry powder with lactose carrier through Penn-Century insufflator dosed 1 hrs before LPS challenge and measured 5 hrs post dose; format: functional; procedure, shortened: as §2
# Rattus norvegicus [12] = experiment: Anti-inflammatory activity in Sprague-Dawley rat assessed as inhibition of LPS-induced neutrophilia at 100 ug/kg, it administered as suspension with Penn-Century micro-sprayer aerosolizer dosed 18 hrs before LPS challenge and measured 22 hrs post dose; format: functional; conditions: inhaled or nasal; procedure, shortened: as §1
# Rattus norvegicus [13] = experiment: Anti-inflammatory activity in Sprague-Dawley rat assessed as inhibition of LPS-induced neutrophilia at 100 ug/kg, it administered as dry powder with lactose carrier through Penn-Century insufflator dosed 1 hrs before LPS challenge and measured 5 hrs post dose; format: functional; procedure, shortened: as §2
# Rattus norvegicus [14] = experiment: Anti-inflammatory activity in Sprague-Dawley rat assessed as inhibition of LPS-induced neutrophilia at 10 ug/kg, it administered as suspension with Penn-Century micro-sprayer aerosolizer dosed 1 hrs before LPS challenge and measured 5 hrs post dose; format: functional; conditions: inhaled or nasal; procedure, shortened: as §1
# Rattus norvegicus [15] = experiment: Anti-inflammatory activity in Sprague-Dawley rat assessed as inhibition of LPS-induced neutrophilia at 30 ug/kg, it administered as suspension with Penn-Century micro-sprayer aerosolizer dosed 18 hrs before LPS challenge and measured 22 hrs post dose; format: functional; conditions: inhaled or nasal; procedure, shortened: as §1
# Rattus norvegicus [16] = experiment: Anti-inflammatory activity in Sprague-Dawley rat assessed as inhibition of LPS-induced neutrophilia at 100 ug/kg, it administered as suspension with Penn-Century micro-sprayer aerosolizer dosed 1 hrs before LPS challenge and measured 5 hrs post dose; format: functional; conditions: inhaled or nasal; procedure, shortened: as §1
# [17] = Basicity constant, pKB of the compound; format: physicochemical
# [18] = Pro-inflammatory activity in Sprague-Dawley rat assessed as induction of neutrophilia at 1000 ug/kg, it administered as dry powder with lactose carrier through Penn-Century insufflator; conditions: in vivo, inhaled_or_intranasal, 1 mg/kg
# Rattus norvegicus [19] = experiment: Anti-inflammatory activity in Sprague-Dawley rat assessed as inhibition of LPS-induced neutrophilia at 10 to 1000 ug/kg, it administered as suspension with Penn-Century micro-sprayer aerosolizer dosed 18 hrs before LPS challenge and measured 22 hrs post dose; format: functional; conditions: inhaled or nasal; procedure, shortened: as §1
# Rattus norvegicus [20] = experiment: Anti-inflammatory activity in Sprague-Dawley rat assessed as inhibition of LPS-induced neutrophilia at 10 to 1000 ug/kg, it administered as dry powder with lactose carrier through Penn-Century insufflator dosed 1 hrs before LPS challenge and measured 5 hrs post dose; format: functional; procedure, shortened: as §2
# Rattus norvegicus [21] = experiment: Anti-inflammatory activity in Sprague-Dawley rat assessed as inhibition of LPS-induced neutrophilia at 2000 ug/kg, it administered as dry powder with lactose carrier through Penn-Century insufflator dosed 18 hrs before LPS challenge and measured 22 hrs post dose; format: functional; procedure, shortened: as §2
# Rattus norvegicus [22] = experiment: Anti-inflammatory activity in Sprague-Dawley rat assessed as inhibition of LPS-induced neutrophilia at 1000 ug/kg, it administered as dry powder with lactose carrier through Penn-Century insufflator dosed 18 hrs before LPS challenge and measured 22 hrs post dose; format: functional; procedure, shortened: as §2
# Rattus norvegicus [23] = experiment: Anti-inflammatory activity in Sprague-Dawley rat assessed as inhibition of LPS-induced neutrophilia at 6000 ug/kg, it administered as dry powder with lactose carrier through Penn-Century insufflator dosed 18 hrs before LPS challenge and measured 22 hrs post dose; format: functional; procedure, shortened: as §2
# Sequence of Adenosine receptor A2a (P29274 whole entry): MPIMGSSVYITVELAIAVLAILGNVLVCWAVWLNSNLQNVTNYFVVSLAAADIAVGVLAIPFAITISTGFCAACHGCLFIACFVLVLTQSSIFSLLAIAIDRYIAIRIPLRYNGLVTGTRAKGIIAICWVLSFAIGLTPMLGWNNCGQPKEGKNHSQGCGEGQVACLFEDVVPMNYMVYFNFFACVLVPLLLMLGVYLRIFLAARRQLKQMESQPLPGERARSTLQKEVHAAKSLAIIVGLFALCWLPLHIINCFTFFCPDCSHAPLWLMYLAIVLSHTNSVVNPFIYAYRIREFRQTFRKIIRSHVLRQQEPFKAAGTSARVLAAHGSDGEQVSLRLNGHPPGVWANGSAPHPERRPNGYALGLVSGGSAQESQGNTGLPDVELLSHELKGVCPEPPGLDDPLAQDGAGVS
SMILES,metabolised at 20 min [1] [%],IC50 [2] [nM],IC50 [3] [nM],metabolised at 20 min [4] [%],IC50 (Adenosine receptor A2b) [nM],IC50 (Adenosine receptor A2a) [nM],IC50 (Adenosine receptor A1) [nM],inhibition in vivo at 1 mg/kg (Rattus norvegicus [5]) [%],ED50 (Rattus norvegicus [7]) [mg/kg],inhibition in vivo at 0.1 mg/kg (Rattus norvegicus [16]) [%],other results
CCn1nc(-c2cccc(-c3ccc(O)cc3)c2)cc(NC(=O)Nc2c(Cl)cncc2Cl)c1=O,2,0.9,117,0.3,–,–,–,–,–,–,–
CCn1nc(-c2cccc(-c3cncc(O)c3)c2)cc(NC(=O)Nc2c(Cl)cncc2Cl)c1=O,36,0.29,64,16,111,333,11,23,–,–,inhibition in vivo at 1 mg/kg (Rattus norvegicus [6]): 58%
CCn1nc(-c2cccc(-c3cc(C(=O)NCCCN(C)C)cc(C(=O)OC)c3)c2)cc(NC(=O)Nc2c(Cl)cncc2Cl)c1=O,–,0.05,–,–,> 1000,> 1000,71,–,–,64,inhibition in vivo at 0.01 mg/kg (Rattus norvegicus [14]): 52%; inhibition in vivo at 0.3 mg/kg (Rattus norvegicus [8]): 26%; inhibition in vivo at 0.03 mg/kg (Rattus norvegicus [15]): 30%
CCn1nc(-c2cccc(-c3ccc(O)c(F)c3)c2)cc(NC(=O)Nc2c(Cl)cncc2Cl)c1=O,6,2.4,93,3,–,–,–,–,0.342,–,–
CCNC(=O)c1cc(C(=O)NCCCN(C)C)cc(-c2cccc(-c3cc(NC(=O)Nc4c(Cl)cncc4Cl)c(=O)n(CC)n3)c2)c1,–,0.36,–,–,368,> 1000,537,–,0.018,–,inhibition in vivo at 0.3 mg/kg (Rattus norvegicus [8]): 60%; inhibition in vivo at 0.03 mg/kg (Rattus norvegicus [15]): 58%; inhibition in vivo at 0.1 mg/kg (Rattus norvegicus [12]): 48%
CCn1nc(-c2cccc(-c3ccc(CC(=O)NCCCCCCCN(C)CCO)cc3)c2)cc(NC(=O)Nc2c(Cl)cncc2Cl)c1=O,–,0.57,323,–,94,86,61,–,–,69,ED50 (Rattus norvegicus [19]): 0.091 mg/kg; fold change (FC) [18]: 1.9; inhibition in vivo at 0.1 mg/kg (Rattus norvegicus [13]): 23%
CCn1nc(-c2cccc(-c3ccc(C(=O)O)cc3)c2)cc(NC(=O)Nc2c(Cl)cncc2Cl)c1=O,0,0.55,373,–,–,–,–,25,–,50,inhibition in vivo at 1 mg/kg (Rattus norvegicus [22]): 8%; ED50 (Rattus norvegicus [20]): 0.015 mg/kg; inhibition in vivo at 1 mg/kg (Rattus norvegicus [6]): 59%
O=C(Nc1c(Cl)cncc1Cl)c1ccc(OC(F)F)c(OCC2CC2)c1 [ROFLUMILAST],–,4,36,–,> 1000,> 1000,> 1000,24,0.126,–,ED50 (Rattus norvegicus [20]): 0.204 mg/kg; ED50 (Rattus norvegicus [19]): > 1 mg/kg; inhibition in vivo at 6 mg/kg (Rattus norvegicus [23]): 37%; inhibition in vivo at 1 mg/kg (Rattus norvegicus [6]): 80%

# Second part, led by results:
metabolised at 20 min [1] [%],IC50 [2] [nM],IC50 [3] [nM],metabolised at 20 min [4] [%],IC50 (Adenosine receptor A2b) [nM],IC50 (Adenosine receptor A2a) [nM],IC50 (Adenosine receptor A1) [nM],SMILES,inhibition in vivo at 1 mg/kg (Rattus norvegicus [5]) [%],ED50 (Rattus norvegicus [7]) [mg/kg],inhibition in vivo at 0.1 mg/kg (Rattus norvegicus [16]) [%],other results
–,0.52,374,–,90,105,31,CCn1nc(-c2cccc(-c3ccc(CC(=O)NCCN4CCCCC4)cc3)c2)cc(NC(=O)Nc2c(Cl)cncc2Cl)c1=O,–,0.089,–,inhibition in vivo at 0.3 mg/kg (Rattus norvegicus [8]): 47%; inhibition in vivo at 0.1 mg/kg (Rattus norvegicus [9]): 39%; inhibition in vivo at 0.01 mg/kg (Rattus norvegicus [10]): 42%; inhibition in vivo at 0.01 mg/kg (Rattus norvegicus [11]): 48%; inhibition in vivo at 0.1 mg/kg (Rattus norvegicus [12]): 48%; inhibition in vivo at 0.1 mg/kg (Rattus norvegicus [13]): 42%
–,0.34,125,–,–,9,2,CCn1nc(-c2cccc(-c3cccc(C(=O)NCCN4CCNCC4)c3)c2)cc(NC(=O)Nc2c(Cl)cncc2Cl)c1=O,–,–,62,pKb [17]: 9.8; inhibition in vivo at 0.1 mg/kg (Rattus norvegicus [12]): 40%
–,0.43,81,–,169,22,6,CCn1nc(-c2cccc(-c3cccc(C(=O)NCCN4CCCCC4)c3)c2)cc(NC(=O)Nc2c(Cl)cncc2Cl)c1=O,–,–,66,fold change (FC) [18]: 1.1; pKb [17]: 11.2
21,0.7,95,3,172,168,87,CCn1nc(-c2cccc(-c3cccc(O)c3)c2)cc(NC(=O)Nc2c(Cl)cncc2Cl)c1=O,0,0.416,–,ED50 (Rattus norvegicus [20]): 0.551 mg/kg; inhibition in vivo at 2 mg/kg (Rattus norvegicus [21]): 7%
–,0.07,59,–,145,33,15,CCn1nc(-c2cccc(-c3cccc(C(=O)NCCN4CCOCC4)c3)c2)cc(NC(=O)Nc2c(Cl)cncc2Cl)c1=O,–,–,52,fold change (FC) [18]: 1.1; pKb [17]: 8.3
